Measurements: ChEMBL document CHEMBL1122172, “Syntheses and diuretic activity of 1,2-dihydro-2-(3-pyridyl)-3H-pyrido[2,3-d]pyrimidin-4-one and related compounds” (1982)
“And” between values parts separate entries of the source, which are not always exact repeats. Equal values may be shown once.

Assays:
Assay type in all cases: functional, Urine
Rattus norvegicus [1] = experiment: Total Na+ milliequivalents excretion in diuretic test at the dose of 27 mg/kg
In short: (§1)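 Oral dosing was in 25 mL/kg saline to male Sprague–Dawley rats (195–225 g) after 18 h without food or water, with saline-only controls. Groups of eight were kept two per metabolism cage. Urinary Na+, Cl− and K+ were reported as total mequiv excreted, with electrolyte analysis done externally. Values are mean ± SEM of two rats per cage, N = 8.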

Rattus norvegicus [2] = experiment: Total Na+ milliequivalents excretion in diuretic test at the dose of 9 mg/kg; in short: as §1
Rattus norvegicus [3] = experiment: Diuretic activity by measuring the urinary output after 5 hr at the dose of 27 mg/kg
In short: (§2)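 Male Sprague–Dawley rats (195–225 g) were fasted and deprived of water for 18 h, then dosed orally with compound dissolved in 25 mL/kg saline. Controls got 25 mL/kg saline alone. Groups of eight were used, housed two rats per metabolism cage right after dosing. Urine volume was collected at 2 h and 5 h after dosing. Values are mean ± SEM per cage pair, N = 8.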

Rattus norvegicus [4] = experiment: Total Cl- milliequivalents excretion in diuretic test at the dose of 12 mg/kg
In short: (§3)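 Male Sprague–Dawley rats (195–225 g) were fasted and deprived of water for 18 h. The compound was given orally, dissolved in 25 mL/kg saline; controls got saline alone. Groups of eight were housed as pairs in metabolism cages. Urine volume was read at 2 and 5 h, with total Na+, Cl− and K+ mequiv excreted. Values are mean ± SEM, N = 8.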

Rattus norvegicus [5] = experiment: Diuretic activity by measuring the urinary output after 2 hr at the dose of 1 mg/kg; in short: as §3
Rattus norvegicus [6] = experiment: Diuretic activity by measuring the urinary output after 5 hr at the dose of 3 mg/kg; in short: as §2
Rattus norvegicus [7] = experiment: Total K+ milliequivalents excretion in diuretic test at the dose of 1 mg/kg; in short: as §3
Rattus norvegicus [8] = experiment: Total Cl- milliequivalents excretion in diuretic test at the dose of 27 mg/kg; in short: as §1
Rattus norvegicus [9] = experiment: Diuretic activity by measuring the urinary output after 5 hr at the dose of 9 mg/kg; in short: as §2
Rattus norvegicus [10] = experiment: Total K+ milliequivalents excretion in diuretic test at the dose of 9 mg/kg; in short: as §1
Rattus norvegicus [11] = experiment: Total Cl- milliequivalents excretion in diuretic test at the dose of 9 mg/kg; in short: as §1
Rattus norvegicus [12] = experiment: Total Na+ milliequivalents excretion in diuretic test at the dose of 12 mg/kg; in short: as §3
Rattus norvegicus [13] = experiment: Diuretic activity by measuring the urinary output after 2 hr at the dose of 9 mg/kg; in short: as §2
Rattus norvegicus [14] = experiment: Total Cl- milliequivalents excretion in diuretic test at the dose of 1 mg/kg; in short: as §3
Rattus norvegicus [15] = experiment: Total Na+ milliequivalents excretion in diuretic test at the dose of 1 mg/kg; in short: as §3
Rattus norvegicus [16] = experiment: Total K+ milliequivalents excretion in diuretic test at the dose of 3 mg/kg; in short: as §1
Rattus norvegicus [17] = experiment: Diuretic activity by measuring the urinary output after 5 hr at the dose of 12 mg/kg; in short: as §3
Rattus norvegicus [18] = experiment: Diuretic activity by measuring the urinary output after 2 hr at the dose of 3 mg/kg; in short: as §2
Rattus norvegicus [19] = experiment: Total K+ milliequivalents excretion in diuretic test at the dose of 27 mg/kg; in short: as §1
Rattus norvegicus [20] = experiment: Total K+ milliequivalents excretion in diuretic test at the dose of 12 mg/kg; in short: as §3
Rattus norvegicus [21] = experiment: Total Na+ milliequivalents excretion in diuretic test at the dose of 3 mg/kg; in short: as §1
Rattus norvegicus [22] = experiment: Diuretic activity by measuring the urinary output after 2 hr at the dose of 27 mg/kg; in short: as §2
Rattus norvegicus [23] = experiment: Diuretic activity by measuring the urinary output at the dose of 25 mg/kg; in short: as §3
Rattus norvegicus [24] = experiment: Total Cl-mequiv excretion in diuretic test at the dose of 3 mg/kg; in short: as §3
Rattus norvegicus [25] = experiment: Diuretic activity by measuring the urinary output after 2 hr at the dose of 12 mg/kg; in short: as §3

Compound `NS(=O)(=O)c1cc2c(cc1Cl)NCNS2(=O)=O` [HYDROCHLOROTHIAZIDE] has an Excretion (Rattus norvegicus [1]) of 2.5 m equiv, an Excretion (Rattus norvegicus [2]) of 2.2 m equiv and an Excretion (Rattus norvegicus [3]) of 15.1 mL. It also gave an Excretion (Rattus norvegicus [4]) of 2.8 m equiv, an Excretion (Rattus norvegicus [5]) of 7.8 mL and an Excretion (Rattus norvegicus [6]) of 15.8 mL. It also gave an Excretion (Rattus norvegicus [7]) of 0.6 m equiv, an Excretion (Rattus norvegicus [8]) of 3 m equiv and an Excretion (Rattus norvegicus [9]) of 14.6 mL. It also gave an Excretion (Rattus norvegicus [10]) of 0.6 m equiv, an Excretion (Rattus norvegicus [11]) of 2.7 m equiv and an Excretion (Rattus norvegicus [12]) of 2.5 m equiv. For the same compound, the Excretion (Rattus norvegicus [13]) was 7.5 mL, the Excretion (Rattus norvegicus [14]) was 2.5 m equiv and the Excretion (Rattus norvegicus [15]) was 2 m equiv. The Excretion (Rattus norvegicus [16]) was 0.6 m equiv, the Excretion (Rattus norvegicus [17]) was 16 mL and 13.9 mL and the Excretion (Rattus norvegicus [18]) was 8.1 mL. For the same compound, the Excretion (Rattus norvegicus [19]) was 0.8 m equiv, the Excretion (Rattus norvegicus [20]) was 0.7 m equiv and 0.6 m equiv and the Excretion (Rattus norvegicus [21]) was 2.4 m equiv. For the same compound, the Excretion (Rattus norvegicus [22]) was 8.4 mL, the Control (Rattus norvegicus [23]) was 201% and the Excretion (Rattus norvegicus [24]) was 2.7 m equiv. It also gave an Excretion (Rattus norvegicus [25]) of 7.9 mL.
